Published values of several laboratories.
Lines come from different studies, so protocols differ.
FLT3: Receptor-type tyrosine-protein kinase FLT3 (FLT3, Homo sapiens, UniProt P36888)
FLT3 N841I: Receptor-type tyrosine-protein kinase FLT3 (FLT3, Homo sapiens, UniProt P36888, N841I)

| Structure (SMILES) | target | test | setting | endpoint | result |
| --- | --- | --- | --- | --- | --- |
| C#Cc1n[nH]c2c(-c3cn(C(C)c4ccccn4)c(=O)[nH]c3=O)cc(F)cc12 (centres unmarked) | FLT3 | enzyme activity, inhibitor | 1 µM | inhibition | 8% |
| Cn1cncc1[C@@](O)(COc1ccc(C#N)cc1-c1ccc(OC(F)(F)F)cc1)c1ccc(C#N)cc1 | Receptor-type tyrosine-protein kinase FLT3 (FLT3, Homo sapiens, UniProt P36888, ITD) | cell-free assay, competition with immobilised ligand | 1 µM | remaining binding | 89% |
| C#Cc1n[nH]c2c(-c3cn([C@@H](C)c4ccccc4)c(=O)[nH]c3=O)cc(F)cc12 | FLT3 | enzyme activity, inhibitor | 0.1 µM | inhibition | 4.9% |
| Nc1ncc(-c2nc(N3CCOCC3)nc(N3CCOCC3)n2)c(C(F)F)n1 | FLT3 N841I | binding, competition with immobilised ligand | 10 µM | remaining binding | 46% |
| COc1ncccc1-c1cnn2ccc(N3CCN(C(=O)OC(C)C)CC3)nc12 | FLT3 | binding, competition with immobilised ligand | 1 µM | remaining binding | 100% |
| N#CC1(c2ccccn2)CCN(Cc2cc(C(=O)O)c(=O)n3ccccc23)CC1 | Receptor-type tyrosine-protein kinase FLT3 (FLT3, Homo sapiens, UniProt P36888, F691L/ITD) | cell-free assay, competition with immobilised ligand | 1 µM | remaining binding | 100% |
| CC(C)(C)c1cc(C=C(C#N)C#N)cc(Br)c1O | FLT3 | enzyme activity, inhibitor | 0.5 µM | remaining activity | 102% |
| Cn1cc(-c2cccc(N3CCc4c(sc5c4CC(C)(C)C5)C3=O)c2CO)cc(Nc2ccncn2)c1=O | FLT3 | enzyme activity, inhibitor | 1 µM | inhibition | -6% |
| Cc1nn(C)cc1-c1nc2c(N3CCN(Cc4ccc(Cl)cc4)CC3)c(Cl)cnc2[nH]1 | FLT3 N841I | binding, competition with immobilised ligand | 1 µM | remaining binding | 0% |
| O=c1[nH]c2ccccc2n1C1CCN(Cc2ccc(-c3[nH]c4cc5ncnc5cc4nc3-c3ccccc3)cc2)CC1 | FLT3 | cell-free assay | 0.5 µM | remaining signal | 94.6% |
| Cn1cc(-c2cc(F)cc(N3CCn4c(cc5c4CCCC5)C3=O)c2CO)cc(Nc2ccc(N3CCN(C4COC4)CC3)cn2)c1=O | FLT3 | enzyme activity, inhibitor | 0.1 µM | inhibition | 12% |
